Only some compounds are listed: those with a hit (about 2.5% of all), similar ones and a draw of the others.
TRPC4 agonist – activators of mouse TRPC4 channel, primary screen, Fluo4 calcium, HEK293 TRPC4beta/mu-opioid cells; 310,000 tested, 0.49% active; B-score at 10 µM; AID 2237, 2010; Fluo4 calcium fluorescence; hits give high values;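 active = B-score above 5 SD of library B-scores, and initial fluorescence ratio not above library mean plus 5 SD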;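 note: positive B-score marks a calcium rise read as TRPC4 activation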
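Material: TRPC4beta and mu-opioid receptor HEK293 stable cells | Incubation: 45 min room-temperature Fluo4 loading, 110 s read | Detection: Kinetic Fluo4 calcium fluorescence | Measure: Integrated baseline-normalised fluorescence ratio, converted to per-well B score | Benchmarks: Low control buffer alone, high control maximal DAMGO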
TRPC4 potent – positive allosteric modulators of TRPC4, primary screen, cell-based, mouse TRPC4beta, HEK293 mu-opioid, Fluo-4 calcium. Short transient receptor potential channel 4 (Mus musculus), Q9QUQ5. DAMGO EC20, Fluo-4 Ca2+ flux; hits give high values. B-score at 10 µM. 310,000 tested, 0.42% active. AID 2227, 2009;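 active = B-score of calcium response area above 5 SD of library B-scores, with initial fluorescence ratio within 5 SD of library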;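 note: B-score of integrated fluorescence ratio over time as area under calcium response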
TRPC4 inh – inhibitors of mouse TRPC4 channel, primary screen, Fluo4 calcium, HEK293 TRPC4beta/mu-opioid cells; Short transient receptor potential channel 4 (Mus musculus), Q9QUQ5; DAMGO-evoked Fluo4 calcium flux; hits give low values; B-score at 10 µM; 300,000 tested, 0.39% active;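 active = B-score over 3 SD under the library average, no early fluorescence shift, positive overall ratio signal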
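Assay system: Stable TRPC4beta/mu-opioid receptor HEK293 cells | Reagent: DAMGO in two steps, submaximal then maximal | Compound dosing: Single concentration per test compound | Signal: Fluo4 Ca2+ flux fluorescence | Evaluation: Per-well B score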
TRPC6 inhibitor – mouse TRPC6 channel inhibitors, primary screen, cell-based, HEK293, membrane potential dye; Short transient receptor potential channel 6 (Mus musculus), Q61143; ACh-evoked depolarization; hits give low values; B-score at 10 µM; 310,000 tested, 1.1% active;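 active = B-score under library mean minus 3 SD, initial fluorescence not abnormally high, positive integrated signal ratio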;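 note: B-score derived from integrated fluorescence ratio over the kinetic read; more negative B-score means stronger inhibition of depolarization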
DSG3 Ab inh – inhibitors of pemphigus antibody binding to DSG3, primary screen, biochemical, bead-based, flow cytometry, scFv-GFP; DSG3-coupled beads, scFv-anti-DSG3-GFP binding; hits give low values; binding (percent of control), % at 10 µM; 310,000 tested, 0.48% active;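 active = binding more than 3 SD below its plate's average and above zero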;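 note: hits lower antibody fragment binding to DSG3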
TRPC6 act – mouse TRPC6 channel activators, primary screen, cell-based, HEK293, membrane potential dye; Short transient receptor potential channel 6 (Mus musculus), Q61143; HEK293-TRPC6 membrane potential dye fluorescence; hits give high values; B-score at 10 µM; 310,000 tested, 0.13% active;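 active = B-score of the integrated fluorescence ratio above library mean plus 3 SD, and starting fluorescence ratio within library mean plus 5 SD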;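 note: higher score means more depolarization so channel activation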
TRPC4 spec 2 – mouse TRPC4 off-target activity of TRPC6 inhibitors, second screen | shares compounds with TRPC6 inhibitor | HEK293 TRPC4/MOR, membrane potential dye fluorescence; channel activated by saturating DAMGO dose | inhibition, % at 10 µM | 920 tested, 42% active;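 active = compounds whose fluorescence signal differed from control wells by over 3 SD, either direction, in both duplicate plates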
TRPC4 spec – mouse TRPC4 modulation by TRPC6 hits, confirmation, selectivity assay for TRPC6 inhibitor project, cell-based, HEK293 TRPC4/mu-opioid, membrane potential dye; 920 tested, 61% active; activity change, negative = inhibition, % at 10 µM; shares compounds with TRPC6 inhibitor; membrane potential fluorescence;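 active = rise or fall in signal beyond 3 SD of buffer-only wells in both replicate plates, either sign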;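 note: integrated kinetic ratio of fluorescence range over baseline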
HEK293 MPD ctr 2-1 – nonspecific membrane potential effects, parental HEK293, confirmation, counter-screen for TRPC6 inhibitor project, cell-based, second counter screen; shares compounds with TRPC6 inhibitor; AID 2779, 2010; parental HEK293 membrane potential dye fluorescence; maximal acetylcholine challenge after compound addition; signal change vs control, % at 10 µM; 920 tested, 31% active;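 active = membrane potential signal moving either way by over 3 SD of the maximum-effect control, in both duplicate plates, meaning non-specific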
HEK293 MPD ctr-1 – membrane potential modulation in parental HEK293, confirmation, counter-screen for TRPC6 inhibitor project, cell-based | shares compounds with TRPC6 inhibitor | parental HEK293 membrane potential dye fluorescence | membrane potential signal change, % at 10 µM | 920 tested, 60% active | AID 2780, 2010;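 active = membrane potential signal shifting up or down by more than 3 SD of buffer-only wells, on both duplicate plates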
HEK293 MPD ctr-2 – parental HEK293 membrane potential modulation, confirmation, counter-screen for TRPC6 modulator project, cell-based; shares compounds with TRPC6 inhibitor; membrane potential dye fluorescence; membrane potential signal change, % at 10 µM; 2,400 tested, 51% active;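 active = membrane potential signal moves up or down beyond 5 SD from buffer-only wells, on both duplicate plates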
HEK293 MPD ctr 2-2 – second counter-screen for TRPC6 modulators: effect in parental HEK293 cells; AID 488926; membrane potential dye fluorescence; after compound, maximal acetylcholine stimulation; shares compounds with TRPC6 inhibitor; 2,400 tested, 14% active; inhibition, % at 10 µM;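 active = membrane potential signal drops by more than 5 SD from the mean control signal, in both duplicate plates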;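 note: plate controls were acetylcholine ECmax control wells for no effect and buffer only wells for full effect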
TRPC4/MOR mod – TRPC4 modulation by TRPC6 hit compounds, confirmation, selectivity assay for TRPC6 modulator project, cell-based, HEK293 TRPC4/mu-opioid, membrane potential dye, mouse; percent change from control (negative = decrease, positive = increase), % at 10 µM; shares compounds with TRPC6 inhibitor; 2,400 tested, 69% active; membrane potential fluorescence;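 active = membrane potential signal moved up or down beyond 5 SD of buffer control wells, in both duplicate plates, actives on both sides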;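 note: plate controls were assay buffer wells for no effect and DAMGO maximal-effect wells for full effect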
TRPC4 ctr inh 2 – second check of whether TRPC6 modulators also affect mouse TRPC4; shares compounds with TRPC6 inhibitor; HEK293 TRPC4/mu-opioid, membrane potential dye fluorescence; stimulated with maximal-effect DAMGO; inhibition, % at 10 µM; 2,400 tested, 55% active; AID 488928;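 active = drop in membrane potential signal beyond 5 SD of the control wells in both duplicate plates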;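 note: TRPC4 counter screen for TRPC6 hits run under conditions tuned for TRPC6 not TRPC4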
TRPC6 inh conf – mouse TRPC6 channel inhibitors, confirmation, HEK293 cells, membrane potential dye, duplicate. shares compounds with TRPC6 inhibitor. ACh-evoked depolarization. inhibition, % at 10 µM. 3,300 tested, 43% active. AID 488960, 2010;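 active = fluorescence ratio falls more than 5 SD below the full-stimulation control mean, in both duplicate runs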;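 note: integrated fluorescence ratio of peak minus minimum over baseline after agonist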
TRPC6 act confirm – mouse TRPC6 channel activators, confirmation, HEK293 cells, membrane potential dye, duplicate; 2,800 tested, 11% active; shares compounds with TRPC6 inhibitor; AID 488961, 2010; HEK293-TRPC6 membrane potential dye fluorescence, FDSS; activation, % at 10 µM;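 active = ratio signal rise beyond 5 SD above unstimulated control wells' mean, seen in both duplicate runs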;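 note: plate controls were buffer EC0 wells for no effect and acetylcholine ECmax response for full effect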
Numbers without * were called inactive; i = inactive; x = no result given.

SMILES	TRPC4 agonist	TRPC4 potent	TRPC4 inh	TRPC6 inhibitor	DSG3 Ab inh	TRPC6 act	HEK293 MPD ctr-2	HEK293 MPD ctr 2-2	TRPC4/MOR mod	TRPC4 ctr inh 2	TRPC6 inh conf	TRPC6 act confirm	others
CCOC(=O)c1c(NC(=O)C2CCCO2)sc(C)c1C (configuration not stated)	i	i	i	i	100	i	x	x	x	x	x	x
Cc1ccc(C(=O)OCC(=O)NCC2COc3ccccc3O2)cc1 (configuration not stated)	x	x	x	x	104	x	x	x	x	x	x	x
CC(C)C[C@H](NC(=O)c1[nH]cnc1C(=O)N[C@@H](C)C(=O)OCc1ccccc1)C(=O)OC(C)(C)C	i	i	i	-5.8*	105	i	i	i	i	i	i	i
CCOC(=O)c1ccc2c(c1)NCc1cccc(OC)c1O2	i	i	i	i	94	i	x	x	x	x	x	x
CN(C)CCCN(C(=O)c1ccc2c(c1)CCCC2)c1nc2cc3c(cc2s1)OCO3	i	i	i	i	103	i	x	x	x	x	x	x
Cc1c(C(=O)N2CCCC2)oc2c1-c1nn(CC(=O)NCCCN3CCCCC3C)cc1CC2 (configuration not stated)	i	i	i	i	110	i	x	x	x	x	x	x
CC12CCC3(CO)COC(c4ccccc4O1)C2C3 (configuration not stated)	i	i	i	i	x	i	x	x	x	x	x	x
CCN(CC)S(=O)(=O)c1ccc(N2CCOCC2)c(NC(=O)Cc2cccc3ccccc23)c1	i	i	i	i	126	i	x	x	x	x	x	x
Cc1[nH]c2c(Cl)cccc2c(=O)c1CN1CCCCCC1	i	i	i	-5.9*	102	i	-73%*	i	-18%*	i	i	i
CN(CCOc1ccccc1)C(=O)c1cc([N+](=O)[O-])cc([N+](=O)[O-])c1	i	i	i	i	101	i	x	x	x	x	x	x
CN1CCN(c2ccc(NC(=O)c3ccc(Oc4ccccc4)cc3)cc2)CC1	i	i	i	-6.2*	117	i	i	i	i	58%*	48%*	i
c1cc2c3c(cccc3c1)C(N1CCOCC1)=N2	i	i	i	-6.8*	98	i	-198%*	i	-129%*	84%*	52%*	i
CC(=O)c1ccc(NC(=O)Nc2ccncc2)cc1	43*	i	-6*	-5.2*	x	i	-142%*	74%*	-12%*	52%*	48%*	i
Cc1ccc(Nc2nc(N/N=C/c3c[nH]c4ccccc34)nc(N3CCOCC3)n2)cc1	i	i	i	i	96	i	x	x	x	x	x	x
OC(CC#CCN1CCCC1)(c1ccccc1)c1ccccc1	i	i	i	-5.3*	x	i	114%*	63%*	15%*	i	65%*	x
O=C1OCCN1c1c(-c2ccccc2)c(-c2cccs2)nc2c(-c3ccccc3)cccc12	i	i	i	i	94	i	x	x	x	x	x	x
Cc1ccc(S(=O)(=O)N2CCCCC2)cc1NC(=O)COC(=O)c1ccccc1F	i	i	i	i	102	i	x	x	x	x	x	x
CC(=O)c1c(C)nc2ccccc2c1N	i	i	i	-5.2*	98	i	-195%*	i	-32%*	i	i	i
CN1CCN(c2ccc(S(=O)(=O)N3CCCCC3)cc2NC(=O)COc2ccc(F)cc2)CC1	i	10*	i	-5.9*	111	i	i	i	10%*	74%*	i	i
COc1ccc(Br)c(C(=O)NCC2CCCCC2)c1	i	i	i	-5.2*	120	i	i	i	44%*	54%*	i	x
CC(C)c1ccc(S(=O)(=O)N2CCN(C(=O)C3CC3C)CC2)cc1 (configuration not stated)	i	i	i	-10*	99	16*	i	i	17%*	i	112%*	145%*
c1cc2c(cc1C1CCCCC1)c1c3n2CCN=C3CCC1	i	i	i	i	117	i	x	x	x	x	x	x
O=C(NCCNc1ccc([N+](=O)[O-])cc1)c1ccc(Cl)cc1	i	i	i	i	100	i	x	x	x	x	x	x

Compound activity deposited in PubChem by several laboratories.
